Columns and labels:
[1] = target: T1, Cathepsin L2 (Homo sapiens) (UniProt O60911); assay: Inhibition of Cathepsin V assessed as second-order inactivation rate constant by spectrofluorometry
T1 sequence (whole entry): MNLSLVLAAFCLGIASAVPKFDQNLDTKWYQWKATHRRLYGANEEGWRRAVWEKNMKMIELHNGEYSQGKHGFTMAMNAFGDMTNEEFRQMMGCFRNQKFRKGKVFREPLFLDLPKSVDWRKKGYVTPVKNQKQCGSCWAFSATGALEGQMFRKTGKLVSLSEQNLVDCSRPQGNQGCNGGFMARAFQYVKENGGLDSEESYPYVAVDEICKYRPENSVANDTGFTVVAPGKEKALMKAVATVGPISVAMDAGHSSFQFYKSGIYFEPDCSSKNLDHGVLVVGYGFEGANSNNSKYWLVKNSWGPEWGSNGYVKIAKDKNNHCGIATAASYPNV
Outline: (§1)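 Continuous assay: substrate Cbz-Phe-Arg-AMC kept 10-fold below KM, with varying inhibitor concentrations, in enzyme-specific buffer (cathepsin S: phosphate pH 6.5, 2.5 mmol L⁻¹ EDTA; cathepsin V: acetate pH 5.5, 2.5 mmol L⁻¹ EDTA). AMC fluorescence ex 380/em 460 nm. Progress curves fit to P = (vz/kobs)[1−exp(−kobs·t)] + d to obtain kobs.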

[2] = target: Cathepsin S (Homo sapiens) (UniProt P25774); assay: Inhibition of Cathepsin S at 1 umol/L for 2 mins by spectrofluorometry
Chain of Cathepsin S (Homo sapiens) (P25774 115-331 limits assumed): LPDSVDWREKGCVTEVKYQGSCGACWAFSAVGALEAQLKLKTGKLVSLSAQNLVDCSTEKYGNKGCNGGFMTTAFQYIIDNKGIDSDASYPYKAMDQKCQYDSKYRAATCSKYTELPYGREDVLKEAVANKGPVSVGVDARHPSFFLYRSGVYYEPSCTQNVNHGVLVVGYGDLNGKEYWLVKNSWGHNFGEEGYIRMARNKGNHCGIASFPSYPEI
Outline: (§2)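 Enzyme pre-incubated with inhibitor (1 µmol L⁻¹) for 2 min at 37 °C in enzyme-specific buffer (cathepsin S: 50 mmol L⁻¹ sodium phosphate pH 6.5, 2.5 mmol L⁻¹ EDTA; cathepsin V: 50 mmol L⁻¹ sodium acetate pH 5.5, 2.5 mmol L⁻¹ EDTA). Then Cbz-Phe-Arg-AMC (1 µmol L⁻¹) added; fluorescence ex 380/em 460 nm. Residual activity as percentage of uninhibited control; triplicate.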

[3] = target: T1, Cathepsin L2 (Homo sapiens); assay: Inhibition of Cathepsin V at 1 umol/L for 2 mins by spectrofluorometry; outline: as §2
[4] = target: Cathepsin S (Homo sapiens) (UniProt P25774); assay: Inhibition of Cathepsin S assessed as second-order inactivation rate constant by spectrofluorometry; parameters: unit not given here; outline: as §1

SMILES	Activity [1]	inhibition [2]	inhibition [3]	Activity [4]
CCCC[Te](Br)(Br)c1ccccc1[C@H](C)OC	7400 mol/L/s	> 90%	90%	4900
CCCC[Se](Br)(Br)c1ccccc1[C@H](C)OC	2200 mol/L/s			2900
CCCC[Se](Cl)(Cl)c1ccccc1[C@H](C)OC	1000 mol/L/s			1500
CCCC[Se](Cl)(Cl)c1ccccc1COC	500 mol/L/s			1500
CCCC[Te](Cl)(Cl)c1ccccc1[C@H](C)OC	2400 mol/L/s	85%	90%	1800
CCCC[Te](Br)(Br)c1ccccc1[C@@H](C)OC	3900 mol/L/s	> 90%	90%	2500
CCCC[Te](Cl)(Cl)c1ccccc1[C@@H](C)OC	2500 mol/L/s	85%	90%	1800
CCCC[Te](Cl)(Cl)c1ccccc1COC	11600 mol/L/s	85%	90%	1300
CCCC[Se](Br)(Br)c1ccccc1[C@@H](C)OC	1000 mol/L/s			2200
CCCC[Se](Cl)(Cl)c1ccccc1[C@@H](C)OC	900 mol/L/s			1200
CCCC[Se](Br)(Br)c1ccccc1COC	3400 mol/L/s			4000
CCCC[Te](Br)(Br)c1ccccc1COC	26400 mol/L/s	96%	90%	4400
